In the M2OR odorant receptor database:
Changes are numbered by the printed parent chain.

Columns and labels:
Conditions in all cases: stereoisomer not certain
[1] = biological target: T1, OR6C65 (Homo sapiens) (UniProt A6NJZ3)
T1 sequence (whole entry): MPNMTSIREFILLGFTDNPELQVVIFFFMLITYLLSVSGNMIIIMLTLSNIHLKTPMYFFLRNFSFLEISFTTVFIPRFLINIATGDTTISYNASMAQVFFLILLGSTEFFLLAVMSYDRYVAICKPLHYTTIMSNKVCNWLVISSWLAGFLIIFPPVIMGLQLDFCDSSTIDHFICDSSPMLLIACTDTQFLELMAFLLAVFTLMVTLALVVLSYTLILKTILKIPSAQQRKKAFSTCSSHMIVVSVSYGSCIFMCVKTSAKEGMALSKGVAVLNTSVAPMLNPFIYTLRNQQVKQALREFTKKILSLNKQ
In short: (§1)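 Each receptor–molecule pair is labelled responsive or non-responsive (inactive) according to whether the original authors judged the measured signal statistically different from baseline. The data were taken from the main text and supplementary material of published papers and checked for typos and inconsistencies. Assay methods differed by source, with transient luciferase assays in mammalian cell lines being common.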

[2] = biological target: T2, OR6C68 (Homo sapiens) (UniProt A6NDL8)
T2 sequence (whole entry): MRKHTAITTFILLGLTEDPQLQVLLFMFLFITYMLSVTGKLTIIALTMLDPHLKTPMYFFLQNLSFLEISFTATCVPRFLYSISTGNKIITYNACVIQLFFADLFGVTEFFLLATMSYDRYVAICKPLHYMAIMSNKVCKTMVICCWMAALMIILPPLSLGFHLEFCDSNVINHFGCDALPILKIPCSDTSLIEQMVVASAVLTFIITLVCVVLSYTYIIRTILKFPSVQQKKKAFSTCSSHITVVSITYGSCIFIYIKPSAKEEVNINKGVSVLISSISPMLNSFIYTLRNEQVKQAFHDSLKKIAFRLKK
In short: as §1

[3] = biological target: T3, OR6C70 (Homo sapiens) (UniProt A6NIJ9)
T3 sequence (whole entry): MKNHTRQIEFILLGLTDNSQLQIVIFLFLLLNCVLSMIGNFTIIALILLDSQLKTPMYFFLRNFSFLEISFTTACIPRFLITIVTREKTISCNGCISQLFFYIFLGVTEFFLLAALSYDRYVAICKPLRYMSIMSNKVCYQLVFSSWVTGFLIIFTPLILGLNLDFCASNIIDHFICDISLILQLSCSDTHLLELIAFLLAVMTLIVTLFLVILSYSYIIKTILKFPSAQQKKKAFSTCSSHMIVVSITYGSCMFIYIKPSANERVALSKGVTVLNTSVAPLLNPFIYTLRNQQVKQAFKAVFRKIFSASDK
In short: as §1

[4] = biological target: T4, OR6C74 (Homo sapiens) (UniProt A6NCV1)
T4 sequence (whole entry): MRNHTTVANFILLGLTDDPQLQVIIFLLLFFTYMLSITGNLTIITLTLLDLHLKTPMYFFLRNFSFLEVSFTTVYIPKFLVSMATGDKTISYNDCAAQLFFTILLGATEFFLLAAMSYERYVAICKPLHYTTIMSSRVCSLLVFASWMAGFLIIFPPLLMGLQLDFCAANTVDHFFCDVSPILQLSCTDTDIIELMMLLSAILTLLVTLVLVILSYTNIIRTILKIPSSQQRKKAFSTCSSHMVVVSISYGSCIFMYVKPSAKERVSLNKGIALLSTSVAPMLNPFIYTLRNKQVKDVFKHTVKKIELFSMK
In short: as §1

[5] = biological target: T5, OR6C75 (Homo sapiens) (UniProt A6NL08)
T5 sequence (whole entry): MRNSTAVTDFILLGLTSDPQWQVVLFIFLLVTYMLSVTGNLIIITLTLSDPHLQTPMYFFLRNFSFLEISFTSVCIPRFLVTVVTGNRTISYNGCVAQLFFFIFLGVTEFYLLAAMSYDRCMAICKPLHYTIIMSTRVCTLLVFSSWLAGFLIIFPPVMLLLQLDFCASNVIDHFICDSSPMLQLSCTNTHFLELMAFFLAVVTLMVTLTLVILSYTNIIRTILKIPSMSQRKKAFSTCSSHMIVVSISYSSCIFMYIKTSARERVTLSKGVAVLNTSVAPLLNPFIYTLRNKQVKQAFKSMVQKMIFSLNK
In short: as §1

[6] = biological target: T6, OR6C76 (Homo sapiens) (UniProt A6NM76)
T6 sequence (whole entry): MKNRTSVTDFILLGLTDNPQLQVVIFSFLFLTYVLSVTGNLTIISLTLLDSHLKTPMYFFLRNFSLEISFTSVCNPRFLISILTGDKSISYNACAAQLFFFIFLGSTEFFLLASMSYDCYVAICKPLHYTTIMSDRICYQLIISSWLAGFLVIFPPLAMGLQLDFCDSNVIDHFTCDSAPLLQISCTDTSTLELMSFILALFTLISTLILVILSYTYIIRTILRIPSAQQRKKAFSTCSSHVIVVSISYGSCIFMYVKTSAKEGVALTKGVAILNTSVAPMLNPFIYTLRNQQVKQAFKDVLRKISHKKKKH
In short: as §1

[7] = biological target: T7, OR6F1 (Homo sapiens) (UniProt Q8NGZ6)
T7 sequence (whole entry): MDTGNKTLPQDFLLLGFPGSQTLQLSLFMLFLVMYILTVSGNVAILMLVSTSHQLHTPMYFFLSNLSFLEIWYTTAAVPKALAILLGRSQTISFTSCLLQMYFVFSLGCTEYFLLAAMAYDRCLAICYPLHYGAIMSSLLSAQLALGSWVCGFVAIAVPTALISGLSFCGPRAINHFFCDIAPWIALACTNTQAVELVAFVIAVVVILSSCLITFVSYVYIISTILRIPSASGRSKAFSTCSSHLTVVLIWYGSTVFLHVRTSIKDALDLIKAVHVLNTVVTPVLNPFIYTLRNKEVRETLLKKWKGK
In short: as §1

[8] = biological target: T8, OR6J1 (Homo sapiens) (UniProt Q8NGC5)
T8 sequence (whole entry): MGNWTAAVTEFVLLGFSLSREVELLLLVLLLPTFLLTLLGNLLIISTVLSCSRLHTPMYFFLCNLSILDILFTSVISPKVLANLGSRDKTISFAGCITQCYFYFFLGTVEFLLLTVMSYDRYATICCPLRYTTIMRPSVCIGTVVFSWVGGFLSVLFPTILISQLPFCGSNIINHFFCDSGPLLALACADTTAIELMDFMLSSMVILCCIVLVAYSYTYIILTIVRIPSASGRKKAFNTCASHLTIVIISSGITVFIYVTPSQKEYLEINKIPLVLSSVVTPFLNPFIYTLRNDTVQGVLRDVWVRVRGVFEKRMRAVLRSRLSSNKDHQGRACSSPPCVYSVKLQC
In short: as §1

[9] = biological target: T9, OR6K2 (Homo sapiens) (UniProt Q8NGY2)
T9 sequence (whole entry): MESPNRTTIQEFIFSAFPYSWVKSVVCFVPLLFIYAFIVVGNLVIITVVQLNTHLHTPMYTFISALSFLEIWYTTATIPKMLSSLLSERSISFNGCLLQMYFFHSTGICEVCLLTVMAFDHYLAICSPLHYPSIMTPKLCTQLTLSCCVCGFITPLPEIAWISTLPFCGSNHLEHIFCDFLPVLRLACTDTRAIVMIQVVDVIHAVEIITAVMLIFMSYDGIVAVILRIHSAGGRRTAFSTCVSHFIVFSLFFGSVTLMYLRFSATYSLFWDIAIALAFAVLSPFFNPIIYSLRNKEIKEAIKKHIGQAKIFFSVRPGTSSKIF
In short: as §1

[10] = system: T10, OR6K3
T10 sequence (whole entry): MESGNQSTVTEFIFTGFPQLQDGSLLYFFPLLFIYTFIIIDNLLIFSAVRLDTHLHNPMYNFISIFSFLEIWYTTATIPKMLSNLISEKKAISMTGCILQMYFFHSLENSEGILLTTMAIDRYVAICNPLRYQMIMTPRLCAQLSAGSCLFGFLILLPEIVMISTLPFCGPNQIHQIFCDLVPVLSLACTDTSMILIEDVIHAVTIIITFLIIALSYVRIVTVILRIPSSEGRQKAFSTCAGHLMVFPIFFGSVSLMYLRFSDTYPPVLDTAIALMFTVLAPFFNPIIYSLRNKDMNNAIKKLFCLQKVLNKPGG
In short: as §1

[11] = biological target: T11, OR6K6 (Homo sapiens) (UniProt Q8NGW6)
T11 sequence (whole entry): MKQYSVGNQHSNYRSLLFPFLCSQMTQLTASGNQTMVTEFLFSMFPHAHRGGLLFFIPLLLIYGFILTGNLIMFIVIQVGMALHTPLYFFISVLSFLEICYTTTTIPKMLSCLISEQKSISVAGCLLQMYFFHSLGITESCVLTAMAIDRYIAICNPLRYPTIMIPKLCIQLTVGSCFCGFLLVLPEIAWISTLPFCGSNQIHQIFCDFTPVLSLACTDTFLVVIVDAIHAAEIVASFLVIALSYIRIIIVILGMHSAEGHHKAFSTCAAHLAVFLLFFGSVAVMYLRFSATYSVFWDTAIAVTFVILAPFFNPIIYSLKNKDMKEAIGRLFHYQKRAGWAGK
In short: as §1

[12] = biological target: T12, OR6M1 (Homo sapiens) (UniProt Q8NGM8)
T12 sequence (whole entry): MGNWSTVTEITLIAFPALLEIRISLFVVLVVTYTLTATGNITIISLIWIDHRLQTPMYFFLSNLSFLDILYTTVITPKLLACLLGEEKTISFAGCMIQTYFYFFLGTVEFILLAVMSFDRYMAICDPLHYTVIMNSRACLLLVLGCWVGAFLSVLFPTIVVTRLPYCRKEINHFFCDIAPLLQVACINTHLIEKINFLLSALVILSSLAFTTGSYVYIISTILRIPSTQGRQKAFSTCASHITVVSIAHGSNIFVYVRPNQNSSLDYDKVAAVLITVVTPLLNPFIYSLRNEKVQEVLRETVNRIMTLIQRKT
In short: as §1

[13] = system: T13, OR6M1 R224C
T13 sequence (whole entry): T12 sequence (whole entry) with R224C
In short: as §1

[14] = system: T14, OR6M1 T276K
T14 sequence (whole entry): T12 sequence (whole entry) with T276K
In short: as §1

[15] = biological target: T15, OR6N1 (Homo sapiens) (UniProt Q8NGY5)
T15 sequence (whole entry): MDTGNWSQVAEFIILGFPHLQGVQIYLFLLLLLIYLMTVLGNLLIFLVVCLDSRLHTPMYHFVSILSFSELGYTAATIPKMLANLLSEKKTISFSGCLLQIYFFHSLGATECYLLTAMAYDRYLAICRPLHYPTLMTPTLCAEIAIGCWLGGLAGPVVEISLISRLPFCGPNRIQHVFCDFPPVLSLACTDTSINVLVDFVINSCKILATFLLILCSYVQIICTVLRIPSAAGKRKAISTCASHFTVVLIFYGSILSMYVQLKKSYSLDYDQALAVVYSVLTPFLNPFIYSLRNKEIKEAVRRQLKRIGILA
In short: as §1

[16] = biological target: T16, OR6N2 (Homo sapiens) (UniProt Q8NGY6)
T16 sequence (whole entry): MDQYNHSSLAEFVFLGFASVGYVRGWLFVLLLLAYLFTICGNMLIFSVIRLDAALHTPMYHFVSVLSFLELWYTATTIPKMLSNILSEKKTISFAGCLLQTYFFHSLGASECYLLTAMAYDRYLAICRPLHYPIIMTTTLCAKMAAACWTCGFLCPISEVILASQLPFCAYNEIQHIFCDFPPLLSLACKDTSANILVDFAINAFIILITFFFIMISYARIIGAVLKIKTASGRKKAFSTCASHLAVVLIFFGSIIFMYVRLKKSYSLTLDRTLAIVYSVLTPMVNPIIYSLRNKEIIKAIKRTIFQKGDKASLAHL
In short: as §1

[17] = biological target: T17, OR6P1 (Homo sapiens) (UniProt Q8NGX9)
T17 sequence (whole entry): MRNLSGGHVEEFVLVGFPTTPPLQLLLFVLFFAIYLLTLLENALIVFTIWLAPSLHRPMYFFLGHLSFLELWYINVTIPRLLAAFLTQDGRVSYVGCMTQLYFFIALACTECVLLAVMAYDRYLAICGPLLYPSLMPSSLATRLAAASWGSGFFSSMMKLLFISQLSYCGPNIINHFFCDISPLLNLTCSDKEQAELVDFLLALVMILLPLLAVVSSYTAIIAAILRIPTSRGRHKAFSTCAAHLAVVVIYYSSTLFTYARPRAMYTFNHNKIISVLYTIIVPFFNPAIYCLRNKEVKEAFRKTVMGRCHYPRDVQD
In short: as §1

[18] = biological target: T18, OR6Q1 (Homo sapiens) (UniProt Q8NGQ2)
T18 sequence (whole entry): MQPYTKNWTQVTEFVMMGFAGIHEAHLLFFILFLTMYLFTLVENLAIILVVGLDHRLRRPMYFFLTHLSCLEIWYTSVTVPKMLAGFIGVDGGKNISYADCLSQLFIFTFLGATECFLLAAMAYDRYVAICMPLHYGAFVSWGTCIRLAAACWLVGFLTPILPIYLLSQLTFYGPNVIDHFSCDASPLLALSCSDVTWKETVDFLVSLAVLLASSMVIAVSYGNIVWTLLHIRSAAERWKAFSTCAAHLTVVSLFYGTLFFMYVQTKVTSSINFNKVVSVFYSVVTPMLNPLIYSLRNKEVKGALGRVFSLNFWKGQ
In short: as §1

[19] = biological target: T19, OR6J1 (Homo sapiens) (UniProt Q8NGC5); remark: listed apart in the source
T19 sequence (whole entry): T8 sequence (whole entry) with S250P
In short: as §1

[20] = biological target: T20, OR6K3 (Homo sapiens) (UniProt Q8NGY3)
T20 sequence (whole entry): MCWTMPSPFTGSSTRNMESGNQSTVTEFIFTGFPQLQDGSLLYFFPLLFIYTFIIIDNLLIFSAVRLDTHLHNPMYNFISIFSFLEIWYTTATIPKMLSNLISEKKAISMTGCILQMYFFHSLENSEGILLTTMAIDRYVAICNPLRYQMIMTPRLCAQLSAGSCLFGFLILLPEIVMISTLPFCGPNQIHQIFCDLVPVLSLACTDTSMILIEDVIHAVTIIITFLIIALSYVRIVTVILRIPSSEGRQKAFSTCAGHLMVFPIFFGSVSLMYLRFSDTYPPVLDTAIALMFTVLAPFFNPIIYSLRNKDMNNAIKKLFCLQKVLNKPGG
In short: as §1

Measured: odorant receptor agonist call;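 note: active if original authors judged signal statistically different from baseline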

CC1=C(O)C(=O)C(C)O1 (centres undefined)
inactive: [1] | [2] | [3] | [4] | [5] | [6] | [7] | [8] | [9] | [10] | [11] | [12] | [13] | [14] | [15] | [16] | [17] | [18]

CC(=O)c1c(C)c([N+](=O)[O-])c(C(C)(C)C)c([N+](=O)[O-])c1C
inactive: [1] | [2] | [3] | [4] | [5] | [6] | [7] | [19] | [9] | [20] | [11] | [12] | [15] | [16] | [17] | [18]
